# Measurements: PMC8167812 (Cell reports, 2021)
# Key:
# TetR-Clr4 at tetO = test: ChIP analysis of TetR-Clr4 release from tetO after tetracycline addition; assay type: cell-based, fission yeast (S. pombe); conditions: tetracycline 10 μM
# Clr4-SET = Clr4-SET (Schizosaccharomyces pombe, UniProt O60016); test: Thermal shift assay, Clr4-SET; assay type: binding, fission yeast (S. pombe); conditions: without peptide, SYPRO orange, Figure S3C
# Procedure, shortened: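 Clr4 SET domain (residues 190–490) was expressed in Rosetta E. coli and purified on Talon resin. Protein at 3 μM was mixed with 150 μM SAM in 50 mM Tris pH 8.0, 1 mM EDTA and 0.5 mM DTT, held 10 min at room temperature then 10 min on ice. SYPRO orange was added and the sample ramped 25–99 °C in 1 °C steps over 75 min. Curves were min–max normalised; samples were run in duplicate.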
# Chain of Clr4-SET (O60016 190-490): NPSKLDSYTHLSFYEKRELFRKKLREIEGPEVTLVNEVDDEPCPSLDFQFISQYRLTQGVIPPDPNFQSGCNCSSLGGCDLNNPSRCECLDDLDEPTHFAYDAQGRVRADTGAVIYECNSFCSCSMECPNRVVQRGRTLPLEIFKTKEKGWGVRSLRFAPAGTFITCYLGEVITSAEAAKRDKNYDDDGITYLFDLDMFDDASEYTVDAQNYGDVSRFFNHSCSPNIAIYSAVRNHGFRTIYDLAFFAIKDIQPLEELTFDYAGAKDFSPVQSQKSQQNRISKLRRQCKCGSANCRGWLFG
SMILES,"release of TetR-Clr4 from tetO (TetR-Clr4 at tetO; hht3-K9M cells, samples at 5, 10, and 20 minutes)","time in which most TetR-Clr4 is released from tetO (TetR-Clr4 at tetO; 30°C, ChIP-qPCR normalized to act1+) [min]",thermal stability of Clr4 on addition of SAM alone (Clr4-SET)
CN(C)[C@@H]1C(O)=C(C(N)=O)C(=O)[C@@]2(O)C(O)=C3C(=O)c4c(O)cccc4[C@@](C)(O)[C@H]3C[C@@H]12 [tetracycline],a delay in the release of TetR-Clr4,≤ 5,
"C[S+](CC[C@H](N)C(=O)[O-])C[C@H]1O[C@@H](n2cnc3c(N)ncnc32)[C@H](O)[C@@H]1O (stereo partly drawn) [SAM, S-adenosyl-methionine]",,,greater thermal stability of Clr4
